# Measured values: the RNAGym collection of RNA variant scans (doi:10.1038/s41586-018-0170-7)
# B1: tRNA (parent)
# chain: GUUCCGUUGGCGUAAUGGUAACGCGUCUCCCUCCUAAGGAGAAGACUGCGGGUUCGAGUCCCGUACGGAACG
# Variants of: B1
# Experiment: yeast fitness, log relative to wild type (ln ratio); higher = fitter; tRNA-Arg(CCU), competitive growth, 37 C, 1 M NaCl
# How it was run: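 Two independent transformations put a combinatorial tRNA-Arg(CCU) variant library on a HIS3 centromeric plasmid into BY4742 lacking the chromosomal gene. Pools were grown in SC-HIS at 30 °C for 4 generations, then in SC-HIS 1M NaCl at 37 °C for ~6.5 generations (~26.5 h), with three outputs taken per input. Fitness compares a genotype's generations with the wild type's as a natural log ratio. Those generations are OD-scaled log2 output/input frequencies, inverse-variance weighted across replicates, from 125 bp paired-end Illumina counts.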
row,Variant,yeast fitness (ln)
1,AUUCCGUUGGCGUAAUGGUAACGCGUUUCCCUCCUAAGGAGAAGAUUGCGGGUUCGAGUCCCGUAAGGGGCG [G1A C27U C46U C66A A69G A70G],-0.248
2,ACUCCUUUGGCGUAAUGGUAACGCGUUUCCCUCCUAAGGAGACGAUUGCGGGUUCGAGUCCCGUACGGAGCG [G1A U2C G6U C27U A43C C46U A70G],-0.207
3,GUUCCAUUGGCGUAAUGGUAACGCGUCUCCCUCCUAAGGAGAAGACUGCGGGUUCGAGUCCCGUAUGGGUCG [G6A C66U A69G A70U],-0.335
4,AGUCCUUUGGCGUAAUGGUAACGCGUUUCCCUCCUAAGGAGAAGACUGCGGGUUCGAGUCCCGUAAGGAGUG [G1A U2G G6U C27U C66A A70G C71U],-0.287
5,AUUCCAUUGGCGUAAUGGUAACGCGUCUCCCUCCUAAGGAGACGACUGCGGGUUCGAGUCCCGUAUGGAGCG [G1A G6A A43C C66U A70G],-0.213
6,AGUCCGUUGGCGUAAUGGUAACGCGUCUCCCUCCUAAGGAGAAGACUGCGGGUUCGAGUCCCGUAAGGGGUG [G1A U2G C66A A69G A70G C71U],-0.235
7,AGUCCGUUGGCGUAAUGGUAACGCGUUUCCCUCCUAAGGAGAAGACUGCGGGUUCGAGUCCCGUACGGAGCG [G1A U2G C27U A70G],-0.142
8,AGUCCGUUGGCGUAAUGGUAACGCGUUUCCCUCCUAAGGAGACGACUGCGGGUUCGAGUCCCGUACGGGGCG [G1A U2G C27U A43C A69G A70G],-0.263
9,GUUCCUUUGGCGUAAUGGUAACGCGUUUCCCUCCUAAGGAGACGAUUGCGGGUUCGAGUCCCGUAAGGGGCG [G6U C27U A43C C46U C66A A69G A70G],-0.471
10,AGUCCGUUGGCGUAAUGGUAACGCGUUUCCCUCCUAAGGAGAAGACUGCGGGUUCGAGUCCCGUAUGGAAUG [G1A U2G C27U C66U C71U],-0.244
11,GCUCCUUUGGCGUAAUGGUAACGCGUCUCCCUCCUAAGGAGAAGACUGCGGGUUCGAGUCCCGUACGGAGCG [U2C G6U A70G],-0.0391
12,GGUCCAUUGGCGUAAUGGUAACGCGUUUCCCUCCUAAGGAGAAGACUGCGGGUUCGAGUCCCGUACGGGACG [U2G G6A C27U A69G],-0.24
13,GUUCCAUUGGCGUAAUGGUAACGCGUUUCCCUCCUAAGGAGACGACUGCGGGUUCGAGUCCCGUAAGGAGUG [G6A C27U A43C C66A A70G C71U],-0.325
14,ACUCCAUUGGCGUAAUGGUAACGCGUCUCCCUCCUAAGGAGACGAUUGCGGGUUCGAGUCCCGUACGGGUCG [G1A U2C G6A A43C C46U A69G A70U],-0.0463
15,GCUCCUUUGGCGUAAUGGUAACGCGUCUCCCUCCUAAGGAGACGACUGCGGGUUCGAGUCCCGUAUGGAUUG [U2C G6U A43C C66U A70U C71U],-0.531
16,GCUCCUUUGGCGUAAUGGUAACGCGUCUCCCUCCUAAGGAGACGAUUGCGGGUUCGAGUCCCGUACGGAUCG [U2C G6U A43C C46U A70U],-0.061
17,GUUCCUUUGGCGUAAUGGUAACGCGUCUCCCUCCUAAGGAGAAGACUGCGGGUUCGAGUCCCGUACGGGACG [G6U A69G],-0.234
18,AGUCCUUUGGCGUAAUGGUAACGCGUUUCCCUCCUAAGGAGACGACUGCGGGUUCGAGUCCCGUACGGAACG [G1A U2G G6U C27U A43C],-0.3
19,GCUCCAUUGGCGUAAUGGUAACGCGUCUCCCUCCUAAGGAGAAGACUGCGGGUUCGAGUCCCGUAUGGGGCG [U2C G6A C66U A69G A70G],-0.0273

row,Variant,yeast fitness (ln)
1,ACUCCUUUGGCGUAAUGGUAACGCGUUUCCCUCCUAAGGAGACGAUUGCGGGUUCGAGUCCCGUAAGGGUCG [G1A U2C G6U C27U A43C C46U C66A A69G A70U],-0.378
2,AGUCCGUUGGCGUAAUGGUAACGCGUUUCCCUCCUAAGGAGACGAUUGCGGGUUCGAGUCCCGUAAGGAGUG [G1A U2G C27U A43C C46U C66A A70G C71U],-0.224
3,GUUCCAUUGGCGUAAUGGUAACGCGUCUCCCUCCUAAGGAGACGAUUGCGGGUUCGAGUCCCGUACGGGUUG [G6A A43C C46U A69G A70U C71U],-0.493
4,ACUCCUUUGGCGUAAUGGUAACGCGUUUCCCUCCUAAGGAGACGAUUGCGGGUUCGAGUCCCGUACGGGUCG [G1A U2C G6U C27U A43C C46U A69G A70U],-0.183
5,ACUCCGUUGGCGUAAUGGUAACGCGUCUCCCUCCUAAGGAGACGACUGCGGGUUCGAGUCCCGUACGGGUCG [G1A U2C A43C A69G A70U],-0.0414
6,GCUCCAUUGGCGUAAUGGUAACGCGUCUCCCUCCUAAGGAGAAGAUUGCGGGUUCGAGUCCCGUAUGGGUCG [U2C G6A C46U C66U A69G A70U],-0.138
7,ACUCCAUUGGCGUAAUGGUAACGCGUCUCCCUCCUAAGGAGAAGACUGCGGGUUCGAGUCCCGUAUGGAACG [G1A U2C G6A C66U],-0.121
8,AUUCCUUUGGCGUAAUGGUAACGCGUCUCCCUCCUAAGGAGAAGAUUGCGGGUUCGAGUCCCGUAUGGGAUG [G1A G6U C46U C66U A69G C71U],-0.814
9,GGUCCGUUGGCGUAAUGGUAACGCGUCUCCCUCCUAAGGAGACGACUGCGGGUUCGAGUCCCGUAAGGAAUG [U2G A43C C66A C71U],-0.267
10,GUUCCUUUGGCGUAAUGGUAACGCGUCUCCCUCCUAAGGAGACGAUUGCGGGUUCGAGUCCCGUAUGGAACG [G6U A43C C46U C66U],-0.258
11,AGUCCUUUGGCGUAAUGGUAACGCGUCUCCCUCCUAAGGAGACGAUUGCGGGUUCGAGUCCCGUAAGGAUUG [G1A U2G G6U A43C C46U C66A A70U C71U],-0.0885
12,GUUCCGUUGGCGUAAUGGUAACGCGUUUCCCUCCUAAGGAGAAGAUUGCGGGUUCGAGUCCCGUAUGGGACG [C27U C46U C66U A69G],-0.521
13,GUUCCAUUGGCGUAAUGGUAACGCGUUUCCCUCCUAAGGAGACGACUGCGGGUUCGAGUCCCGUACGGGGCG [G6A C27U A43C A69G A70G],-0.264
14,AGUCCUUUGGCGUAAUGGUAACGCGUCUCCCUCCUAAGGAGAAGACUGCGGGUUCGAGUCCCGUAAGGGUUG [G1A U2G G6U C66A A69G A70U C71U],-0.335
15,AGUCCUUUGGCGUAAUGGUAACGCGUCUCCCUCCUAAGGAGAAGACUGCGGGUUCGAGUCCCGUAAGGGUCG [G1A U2G G6U C66A A69G A70U],-0.293
16,GCUCCUUUGGCGUAAUGGUAACGCGUUUCCCUCCUAAGGAGAAGACUGCGGGUUCGAGUCCCGUACGGGUCG [U2C G6U C27U A69G A70U],-0.111
17,AGUCCUUUGGCGUAAUGGUAACGCGUUUCCCUCCUAAGGAGAAGAUUGCGGGUUCGAGUCCCGUAUGGAGUG [G1A U2G G6U C27U C46U C66U A70G C71U],-0.307
18,AGUCCAUUGGCGUAAUGGUAACGCGUCUCCCUCCUAAGGAGAAGAUUGCGGGUUCGAGUCCCGUAUGGAUCG [G1A U2G G6A C46U C66U A70U],-0.251
19,AGUCCGUUGGCGUAAUGGUAACGCGUUUCCCUCCUAAGGAGAAGACUGCGGGUUCGAGUCCCGUACGGAACG [G1A U2G C27U],-0.0429
